Experimental data from ChEMBL document CHEMBL6115033, “Discovery of a Pyrazolopyridinone-Based MYC Inhibitor That Selectively Engages Intracellular c-MYC and Disrupts MYC-MAX Heterodimerization” (J Med Chem, 2025).
Calls of active or inactive are those of the source. No cut-off for these calls is given here.

Columns and labels:
P493-6 [1] = test: Antiproliferative activity against tetracycline-treated human P493-6 cells expressing MYC assessed as inhibition of cell proliferation at 25 uM incubated for 96 hrs by cell titer glo assay; type: functional, cell-based
Procedure, shortened: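 P493-6 cells, either untreated (high MYC) or MYC-off after 0.1 µg/mL tetracycline for 72 h, were exposed to 25 µM for 96 h. Read-out was % survival by CellTiter-Glo luminescence. Mean ± SD, n = 6, unpaired t-test.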

[2] = target: T1, c-Myc/c-Max (Homo sapiens) (UniProt P01106+P61244); test: Disruption of MYC-MAX interaction in human MDA-MB-468 cells at 25 uM incubated for 3 to 12 hrs by immunofluorescence analysis; type: cell-based; details: time 3-12 hrs
MDA-MB-468 [3] = test: Downregulation of MYC level in human MDA-MB-468 cells incubated for 24 hrs by Western blot analysis; type: functional, cell-based; details: dose <= 50.0 µM
Procedure, shortened: (§1)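 Cells (300,000/well) were plated 24 h, then exposed to graded concentrations or DMSO for 24 h. Laemmli lysates were run on 4–20% SDS-PAGE and immunoblotted for MYC. Levels were normalized to actin. Mean ± SD, n = 2, one-way ANOVA with Dunnett.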

P493-6 [4] = test: Downregulation of MYC level in human P493-6 cells incubated for 24 hrs by Western blot analysis; type: functional, cell-based; details: dose <= 50.0 µM; procedure, shortened: as §1
P493-6 [5] = test: Downregulation of MYC level in human P493-6 cells measured at 20 to 60 mins by Western blot analysis; type: functional, cell-based; details: time 20-60 min
Procedure, shortened: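 Cells were pretreated with 25 µM or DMSO for 3 h, then given 50 µg/mL cycloheximide for the indicated times. MYC was measured by western blot, and half-life came from a one-phase exponential decay fit.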

MDA-MB-468 [6] = test: Downregulation of MYC level in human MDA-MB-468 cells at 25 uM by Western blot analysis; type: functional, cell-based; details: time 9-24 hrs
Procedure, shortened: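 MDA-MB-468 cells were exposed to 25 µM over a time course of up to 24 h. MYC and FBXW7 were read by western blot.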

MDA-MB-468 [7] = test: Downregulation of CCNA2 mRNA expression in human MDA-MB-468 cells at 25 uM incubated for 12 hrs by qRT-PCR analysis; type: functional, cell-based
Procedure, shortened: (§2)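 Cells (500,000/well) were cultured with or without 25 µM for the indicated time. Total RNA was extracted with TRIzol and reverse-transcribed. qPCR used SYBR green with target-gene primers, reported as ΔΔCT.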

MDA-MB-468 [8] = test: Downregulation of CDK2 mRNA expression in human MDA-MB-468 cells at 25 uM incubated for 12 hrs by qRT-PCR analysis; type: functional, cell-based; procedure, shortened: as §2
MDA-MB-468 [9] = test: Downregulation of CDK1 mRNA expression in human MDA-MB-468 cells at 25 uM incubated for 12 hrs by qRT-PCR analysis; type: functional, cell-based; procedure, shortened: as §2
P493-6 [10] = test: Downregulation of CDC25A mRNA expression in human P493-6 cells at 25 uM incubated for 12 hrs by qRT-PCR analysis; type: functional, cell-based; procedure, shortened: as §2
P493-6 [11] = test: Downregulation of E2F1 mRNA expression in human P493-6 cells at 25 uM incubated for 12 hrs by qRT-PCR analysis; type: functional, cell-based; procedure, shortened: as §2
P493-6 [12] = test: Downregulation of E2F2 mRNA expression in human P493-6 cells at 25 uM incubated for 12 hrs by qRT-PCR analysis; type: functional, cell-based; procedure, shortened: as §2
MDA-MB-468 [13] = test: Downregulation of CDC25A mRNA expression in human MDA-MB-468 cells at 25 uM incubated at 48 hrs by qRT-PCR analysis; type: functional, cell-based; procedure, shortened: as §2
MDA-MB-468 [14] = test: Downregulation of CDC25C mRNA expression in human MDA-MB-468 cells at 25 uM incubated at 48 hrs by qRT-PCR analysis; type: functional, cell-based; procedure, shortened: as §2
[15] = Induction of apoptosis in human P493-6 cells assessed as viable cells at 25 uM incubated for 24 hrs by Annexin V/PI staining based flow cytometry analysis (reference value: 90.8%); type: functional; details: read-out: Activity
[16] = Induction of apoptosis in human P493-6 cells assessed as early apoptotic cells at 25 uM incubated for 24 hrs by Annexin V/PI staining based flow cytometry analysis (reference value: 2.52 %); type: functional
[17] = Induction of apoptosis in human P493-6 cells assessed as early apoptotic cells at 50 uM incubated for 24 hrs by Annexin V/PI staining based flow cytometry analysis (reference value: 2.52 %); type: functional
[18] = Induction of apoptosis in human P493-6 cells assessed as late apoptotic cells at 50 uM incubated for 24 hrs by Annexin V/PI staining based flow cytometry analysis (reference value: 6.52 %); type: functional
MDA-MB-468 [19] = test: Antitumor activity against human MDA-MB-468 cells xenografted in mouse assessed as tumor growth inhibition at 10 mg/kg, po measured at 14 to 26 days by elliptical measurement method based caliper analysis; type: functional, organism-based; details: time 14-26 day
MDA-MB-468 [20] = test: Induction of apoptosis in human MDA-MB-468 cells assessed as effect on PARP level at 50 uM incubated for 24 hrs
MDA-MB-468 [21] = test: Induction of apoptosis in human MDA-MB-468 cells assessed as effect on caspase-3 level at 50 uM incubated for 24 hrs
[22] = target: T1, c-Myc/c-Max (Homo sapiens); test: Disruption of MYC-MAX interaction in human MDA-MB-468 cells at 25 uM incubated for 12 hrs by proximity ligation assay
[23] = target: Myc proto-oncogene protein (Homo sapiens) (UniProt P01106); test: Binding affinity to MYC in human P493-6 cells assessed as thermal stabilization by measuring melting temperature at 25 uM measured for 2 hrs by CETSA analysis
MDA-MB-468 [24] = test: Antitumor activity against human MDA-MB-468 cells xenografted in mouse assessed as reduction in mYC expression at 10 mg/kg, sc measured at 14 to 26 days by IHC analysis; details: time 14-26 day
MDA-MB-468 [25] = test: Antitumor activity against human MDA-MB-468 cells xenografted in mouse assessed as reduction in Ki67 expression at 10 mg/kg, sc measured at 14 to 26 days by IHC analysis; details: time 14-26 day
[26] = target: Myc proto-oncogene protein (Homo sapiens) (UniProt P01106); test: Binding affinity to MYC in human P493-6 cells assessed as thermal stabilization by measuring melting temperature at 25 uM measured for 2 hrs by CETSA analysis (reference value: 42 degreeC)
MDA-MB-468 [27] = test: Antitumor activity against human MDA-MB-468 cells xenografted in mouse assessed as upregulation of caspase-3 expression at 10 mg/kg, sc measured at 14 to 26 days by IHC analysis; details: time 14-26 day

T1 sequence (P01106 whole entry): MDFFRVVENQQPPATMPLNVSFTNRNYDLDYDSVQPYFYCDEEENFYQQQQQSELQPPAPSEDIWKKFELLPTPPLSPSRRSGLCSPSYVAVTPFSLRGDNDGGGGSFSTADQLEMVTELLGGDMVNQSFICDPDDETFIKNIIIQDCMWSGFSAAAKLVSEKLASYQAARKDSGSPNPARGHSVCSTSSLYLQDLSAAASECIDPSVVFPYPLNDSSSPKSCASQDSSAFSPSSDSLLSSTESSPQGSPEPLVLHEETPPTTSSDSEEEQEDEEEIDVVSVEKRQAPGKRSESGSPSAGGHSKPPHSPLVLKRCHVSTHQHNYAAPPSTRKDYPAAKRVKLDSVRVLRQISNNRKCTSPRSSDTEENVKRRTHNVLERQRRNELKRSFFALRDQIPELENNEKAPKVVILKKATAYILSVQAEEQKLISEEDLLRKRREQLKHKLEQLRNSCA
T1 sequence (P61244 2-160 partner limits assumed): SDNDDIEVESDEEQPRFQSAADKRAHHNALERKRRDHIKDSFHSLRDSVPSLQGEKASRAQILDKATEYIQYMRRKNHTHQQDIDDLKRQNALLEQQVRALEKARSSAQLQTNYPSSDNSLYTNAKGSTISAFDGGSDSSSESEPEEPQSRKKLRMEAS
Chain of Myc proto-oncogene protein (Homo sapiens) (P01106 whole entry): as the sequence (P01106 whole entry) above

**Q.** With N#Cc1cc2c(-c3ccc(Cl)cc3)nn(-c3ccccc3)c2[nH]c1=O as the compound, how does the Activity (P493-6 [1]) read?
**A.** Its Activity is “Active”.

**Q.** And the Activity [2]?
**A.** Its Activity is “Active”.

**Q.** What about the Activity (MDA-MB-468 [3]) of the same compound?
**A.** Its Activity is “Dose-dependent-effect”.

**Q.** What about the Activity (P493-6 [4]) of the same compound?
**A.** The Activity was “Dose-dependent-effect”.

**Q.** What about the Activity (P493-6 [5]) of the same compound?
**A.** The Activity was “Active”.

**Q.** What about the Activity (MDA-MB-468 [6]) of the same compound?
**A.** Its Activity is “Time-dependent-effect”.

**Q.** And the Activity (MDA-MB-468 [7])?
**A.** Its Activity is “Active”.

**Q.** And the Activity (MDA-MB-468 [8])?
**A.** Its Activity is “Active”.

**Q.** And the Activity (MDA-MB-468 [9])?
**A.** The Activity was “Active”.

**Q.** What about the Activity (P493-6 [10]) of the same compound?
**A.** The Activity was “Active”.

**Q.** What about the Activity (P493-6 [11]) of the same compound?
**A.** Its Activity is “Active”.

**Q.** And the Activity (P493-6 [12])?
**A.** The Activity was “Active”.

**Q.** What about the Activity (MDA-MB-468 [13]) of the same compound?
**A.** Its Activity is “Active”.

**Q.** What about the Activity (MDA-MB-468 [14]) of the same compound?
**A.** Its Activity is “Active”.

**Q.** What about the viability at 25 µM [15] of the same compound?
**A.** Its viability at 25 µM is 85.5%.

**Q.** What about the Activity [16] of the same compound?
**A.** Its Activity is 3.1%.

**Q.** What about the Activity [17] of the same compound?
**A.** The Activity was 5.11%.

**Q.** And the Activity [18]?
**A.** Its Activity is 17.6%.

**Q.** And the TGI (MDA-MB-468 [19])?
**A.** Its TGI is “Active”.

**Q.** What about the Activity (MDA-MB-468 [20]) of the same compound?
**A.** Its Activity is “Active”.

**Q.** And the Activity (MDA-MB-468 [21])?
**A.** The Activity was “Active”.

**Q.** What about the Activity [22] of the same compound?
**A.** Its Activity is “Active”.

**Q.** And the Tm [23]?
**A.** The Tm was 35 °C.

**Q.** What about the Activity (MDA-MB-468 [24]) of the same compound?
**A.** Its Activity is “Active”.

**Q.** What about the Activity (MDA-MB-468 [25]) of the same compound?
**A.** Its Activity is “Active”.

**Q.** And the Tm [26]?
**A.** The Tm was 38 °C.

**Q.** And the Activity (MDA-MB-468 [27])?
**A.** Its Activity is “Active”.
